Screening results from PubChem.
Shown are actives, neighbours in structure and some others; about 1.9% of the full set was active somewhere.
MT stabilize HCS: stabilizes microtubules in HeLa cells | HeLa tubulin immunostaining HCS, 24 h; share of cells brighter than vehicle mean+2SD | % tubulin-high responders, % at 10 µM | 200,000 tested, 0.83% active;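 active = plate Z-score above 3 for both tubulin-high and condensed-nucleus cell shares, with cell loss under 80%, at 10 µM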;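 also: anti alpha tubulin signal scored within the nucleus-defined area of each cell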
Autophagy mod: modulators of autophagy; MEF GFP-LC3 puncta imaging; test concentration mostly 10 µM; calls only at 10 µM (by protocol); 190,000 tested, 0.98% active;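 active = percentage of spot-positive cells more than 3 SD above its plate mean, without a fluorescence outlier flag or 80% toxicity; inconclusive = no clear call, values can overlap the other calls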;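 also: spot-positive cell cutoff set from DMSO-treated cells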
Ins promoter up: MIN6 insulin promoter up-regulation; MIN6 insulin promoter-GFP reporter, high-content imaging; hits give high values; 190,000 tested, 0.3% active; z-score at 5 µM;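 active = z-score above 3 at 5 µM with at least 500 cells counted in the well; inconclusive = wells under 500 cells, flagged as cytotoxic or low count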
bCat nuc transl: alters nuclear translocation of beta-catenin in HeLa cells. immunofluorescence imaging. nuclear translocation activity, % at 5 µM. 190,000 tested, 0.3% active. AID 1665;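 active = nuclear translocation activity above 50% at 5 µM, with a well cell count of 50 or more; inconclusive = wells under 50 cells across six images, flagged as toxic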;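 also: per-cell ratio of nuclear to cytoplasmic median beta-catenin stain intensity; plate controls were DMSO negative control for no effect and GSK-3 inhibitor IX positive control for full effect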
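Technique: fluorescence imaging of beta-catenin antibody stain plus DAPI / Material: human HeLa cell line / Incubation: compound treatment 24 h, 37°C, 5% CO2 / Read-out basis: % activation of per-cell nuclear versus cytoplasmic median beta-catenin signal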
Tb hexokinase: blocks Trypanosoma brucei hexokinase 1 activity; recombinant TbHK1, G6PDH-coupled NADH A340; inhibition, % at 10 µM; 220,000 tested, 0.11% active; AID 1430;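 active = inhibition of 50% or more in the single-dose primary screen; inactive = inhibition below 50%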
G6PDH counter: inhibits Leuconostoc G6PDH, counter-screen for TbHK1 inhibitors | shares compounds with Tb hexokinase | inhibition, % at 10 µM | purified G6PDH, NADH absorbance, 1 h | 210 tested, 7% active;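 active = at least 50% inhibition in the glucose-6-phosphate dehydrogenase coupled counterscreen; inconclusive = no clear call, values can overlap the other calls; inactive = inhibition below 50%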
TbHK1 confirm: T. brucei hexokinase 1 inhibition, rescreen; shares compounds with Tb hexokinase; recombinant TbHK1, G6PDH-coupled NADH A340 absorbance; inhibition, % at 10 µM; 210 tested, 10% active; AID 2560;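 active = inhibition of at least 50% in both of the two screening runs; inconclusive = at least 50% in one run, below 50% in the other; inactive = inhibition below 50% in both runs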;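 also: 0% and 100% set by the maximum and minimum signal control wells on each plate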
* = called active by the depositor; i = inactive; ? = inconclusive; . = no result given; + = active, no number; ! = repeats disagree.

SMILES | MT stabilize HCS | Autophagy mod | Ins promoter up | bCat nuc transl | Tb hexokinase | G6PDH counter | TbHK1 confirm
CC(C)N(CCc1ccncc1)C(=S)Nc1cccc(Cl)c1 | 3.1 | i | 0.27 | -0.3 | -9.1 | . | .
O=C(NC1CCCCC1)C1CCN(S(=O)(=O)N2CCOCC2)CC1 | 5.8 | i | -0.43 | -0.4 | 58.4* | -12.9 | 1.8
Cc1ccc(C(C(=O)NCc2ccco2)N(C(=O)CNC(=O)c2cccs2)c2c(C)cccc2C)cc1 (configuration not stated) | 4.6 | i | 0.07 | -0.8 | 5.4 | . | .
COc1ccc(CN2CCN(CCC(C)C)C(CCO)C2)cc1Cn1cncn1 (configuration not stated) | 4.0 | i | -0.1 | 1.1 | -0.6 | . | .
COCCn1c(-c2ccccc2)nc2c(c(=O)c3ccccc3n2C)c1=O | 5.1 | i | 0.06 | 0.6 | -9.6 | . | .
CCOCCCNC(=O)c1c[nH]c2c(CC)cccc2c1=O | 2.2 | i | . | 0.2 | -6.6 | . | .
O=C(Cc1cccs1)N/N=C/C(Br)=C/c1ccccc1 | 3.5 | i | 0.07 | 0.1 | -8.5 | . | .
O=C1CC(c2cccnc2)c2cc3c(cc2N1)OCO3 (configuration not stated) | 4.1 | i | . | -1.6 | -4.9 | . | .
CCC1Oc2ccccc2N(CC(=O)Nc2ccccc2OC)C1=O (configuration not stated) | 4.9 | i | 0.02 | -13.2 | 50.7* | 1.6 | 0.1
O=C(Nc1cc(S(=O)(=O)N2CCCCC2)ccc1O)c1ccccc1NS(=O)(=O)c1ccc(F)cc1 | 4.4 | i | -0.6 | 0.1 | -1.8 | . | .
Cn1nc(-c2ccccn2)nc2c(=O)n(C)c(=O)nc1-2 | . | . | ? | . | 70.1* | ? | 40.9
COc1ccc(S(=O)(=O)N(C)c2ccc(C(=O)N3CCCCC3)cc2)cc1OC | . | . | -2.29 | 0.4 | -9.2 | . | .
CC(=O)c1nn(-c2ccc(Br)cc2)cc1C(=O)c1ccccc1 | 2.7 | i | -0.75 | 1.6 | -5.5 | . | .
Cc1ccc(OCc2ccc(C(=O)Nc3nc4ccccc4n3Cc3ccccc3)o2)c([N+](=O)[O-])c1 | 3.2 | i | -0.32 | -1.1 | -39.1 | . | .
CN1CCC(OC(=O)c2cccc(Cl)c2)CC1 | 1.5 | i | -0.74 | -0.1 | 5.7 | . | .
O=c1c2ccccc2sn1-c1nccs1 | 3.8 | i | 0.02 | -2.6 | 71.8* | -12.4 | 74.0*
S=C(NNc1ccnc2cc(Cl)ccc12)Nc1ccc(Cl)cc1Cl | . | . | -1.53 | -0.4 | 61.4* | 109.5* | 59.8*
CCCCn1c(NC(=S)Nc2ccccc2)nc2ccccc21 | 2.3 | i | -2.23 | -0.8 | 61.7* | -33.0 | -37.3
O=C(O)CCCCC1CCSS1 (configuration not stated) | 4.3 | i | 0.15 | 1.8 | 86.2* | -39.4 | 96.0*
Cc1cccc(C)c1NC(=O)CSc1nnc(-c2ccoc2C)n1C | 5.6 | i | 0.16 | -0.5 | 66.7* | 2.9 | -1.7
CC(C)NC(=S)N(CCc1ccncc1)C(C)C | 3.9 | i | -0.38 | 0.6 | -4.3 | . | .
Cc1ccc(S(=O)(=O)NNC(=S)NC(=O)c2ccc([N+](=O)[O-])cc2)cc1 | 1.6 | i | -0.1 | 0.2 | 77.8* | -26.1 | 10.1
O=C(Nc1ccccc1)N1CCC(C(=O)N2CCN(c3ccccc3F)CC2)CC1 | 2.2 | i | -1.11 | -3.3 | 8.5 | . | .
O=C(O)CN1C(=O)NC2NC(=O)NC21 (configuration not stated) | 1.5 | i | -0.6 | . | -3.7 | . | .
O=S1(=O)N=C(N2CCOCC2)c2ccccc21 | 4.6 | i | 0.18 | -8.7 | 56.9* | -8.6 | -0.7
SMILES | MT stabilize HCS | Autophagy mod | Ins promoter up | bCat nuc transl | Tb hexokinase | G6PDH counter | TbHK1 confirm
CN1C(=O)C(Cl)(Cl)C(=O)c2ccccc21 | 7.7 | i | 0.27 | -0.5 | 75.0* | 32.9 | 32.7
Cc1ccc(S(=O)(=O)c2c[nH]c3cc4c(cc3c2=O)OCO4)cc1 | . | . | -0.45 | 0.6 | 3.2 | . | .
Cc1ccccc1OCc1n(CC(=O)OC2CC(C)CCC2C(C)C)c2ccccc2[n+]1C (configuration not stated) | 87.2 | + | -5.14 | 12.9 | 75.6*! | 38.8 | 29.8
COc1cc(/C=N/NS(=O)(=O)c2ccc3ccccc3c2)ccc1OCc1ccc(C(=O)O)cc1 | . | . | 0.38 | 1.2 | -27.2 | . | .
COc1ccccc1C1CCN(C(=O)c2cccs2)CC1 | . | . | 0.06 | -0.5 | 50.2* | -2.8 | -1.5
Cc1nn(Cc2ccc(C(=O)NC(C)(C)C)o2)c(C)c1Br | 4.7 | i | ? | 0.9 | 50.5* | -35.7 | 31.6
CCOc1ccc(NC(=NCc2ccc3c(c2)OCO3)SC2CC(=O)N(c3ccccc3)C2=O)cc1 (configuration not stated) | 3.6 | i | 0.07 | 3.3 | -3.0 | . | .
COc1cc(/C=C(\C#N)c2nc3c(s2)CCCC3)ccc1O | 1.4 | i | . | -0.9 | 53.7* | -48.4 | 87.7*
CC(=O)c1cccc(NC(=O)C2CC(c3ccc(F)cc3)=NO2)c1 (configuration not stated) | 2.0 | i | . | . | 4.0 | . | .
CC1(C)Cc2c(C#N)c(N)sc(=S)c2CO1 | 3.1 | i | -0.44 | 0.2 | 72.9* | 100.7* | 68.4*
O=c1c2ccccc2sn1-c1ccccc1 | 2.6 | i | 0.03 | -5.9 | 80.5* | -16.5 | 83.9*
Cc1ccsc1C(=O)N/N=C/c1ccc2c(c1)OCO2 | 4.4 | i | 0.73 | 2.1 | -27.5 | . | .
CCCCn1c(NC(=O)c2ccccc2)nc2ccccc21 | 3.6 | i | -1.26 | -0.3 | 5.1 | . | .
CC(C)C(O)P(=O)(OCc1ccccc1)c1ccc(N(C)C)cc1 (configuration not stated) | 6.2 | i | -0.04 | 2.6 | 56.5* | -4.8 | 2.1
C/C(=C\C(=O)c1sccc1Cl)N(C)C | 2.3 | i | 0.67 | -0.5 | -27.1 | . | .
CC(=O)c1ccc(NC(=O)C2CC(c3ccc(F)cc3)=NO2)cc1 (configuration not stated) | 5.1 | i | -0.67 | 0.4 | 51.9* | 2.2 | 7.6
Cc1cccc(NC(=S)NNC(=O)c2cc3c(s2)CCC(C)C3)c1C (configuration not stated) | 2.6 | i | 0.58 | . | 70.6* | -34.1 | -1.5
COC(=O)c1ccccc1NC(=O)CN(c1cc(OC)ccc1OC)S(C)(=O)=O | 1.2 | i | 1.16 | 1.1 | -3.1 | . | .
C=CCNC(=O)CC(C)C(CCCCC)C(=O)O (configuration not stated) | 4.8 | i | 0.68 | -3.4 | 50.3* | -9.0 | 2.8
N#Cc1cc(Sc2ccccn2)c(Sc2ccccn2)cc1C#N | 4.8 | i | 1.13 | 0.4 | 57.9* | -11.5 | -9.3
O=C(Nc1nnc(SCc2c(Cl)cccc2Cl)s1)c1ccc2ncsc2c1 | 3.9 | i | -0.11 | -2.5 | 1.7 | . | .
CCN(CC)S(=O)(=O)c1ccc(C(=O)NC2=C(C(=O)OC)SCC2)cc1 | 3.7 | i | -1.23 | -3.1 | 55.2* | -82.2 | -33.8
COc1ccc(NC2=NC3(CCCCC3)N=C(N)N2)cc1 | 4.5 | i | 0.33 | -0.5 | 62.0* | 19.1 | 12.8
Cc1ccc(/C=C2/SC(=O)NC2=S)o1 | 2.5 | i | 0.07 | 0.4 | -1.6 | . | .
